According to ChEMBL document CHEMBL1137506, “Novel orally active, dibenzazepinone-based gamma-secretase inhibitors” (Bioorg Med Chem Lett, 2007):

Legend:
[1] = biological target: Gamma-secretase; assay: Inhibition of human gamma secretase in HEK293 cells by reporter gene assay; type: cell-based
Outline: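 Cellular reporter assay in HEK293 cells. The γ-secretase substrate is a Notch 1 construct fused to a Gal4/VP16 transcription factor, which drives a firefly luciferase reporter gene. IC50 is taken from inhibition of the luciferase signal.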

[2] = biological target: Gamma-secretase; assay: Inhibition of human gamma secretase assessed as amyloid-beta40 peptide production […] by ELISA; type: cell-based; settings: hek293
Outline: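 Cell-free assay. Membrane fractions from HEK293 cells carrying γ-secretase activity are incubated with a recombinant APP C-terminal fragment as substrate. The Aβ40 peptide produced is quantified by ELISA, and IC50 is derived from it.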

[3] = system: Mus musculus; assay: Increase of CTF-APP ratio in po dosed transgenic mouse AD model after 2 days; type: functional
[4] = Oral bioavailability in mouse at 7.8 mg/kg, po; type: ADME, organism-based; settings: in vivo
Outline: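 Oral bioavailability (F) in mice after a 7.8 mg/kg oral dose.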

[5] = Clearance in mouse; type: ADME, organism-based; settings: in vivo
[6] = Maximal achievable bioavailability in rat liver microsomes; type: ADME, Microsome; settings: read-out: Max Achievable Bioavailability
[7] = Maximal achievable bioavailability in human liver microsomes; type: ADME, Microsome; settings: read-out: Max Achievable Bioavailability
Outline: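 Maximal achievable bioavailability is estimated from compound incubations with liver microsomes of the stated species.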

[8] = Ratio of drug level in brain to plasma in mouse; type: ADME
[9] = Solubility of compound; type: physicochemical

IC50 [1] [nM] | IC50 [2] [nM] | Fh [6] [%] | Fh [7] [%] | SMILES | also measured
1.7 | 8.6 | 70 | 72 | C[C@H](OC(=O)NCC(F)(F)C(F)(F)F)C(=O)N[C@@H]1C(=O)N(C)c2ccccc2-c2ccccc21 | MED [3]: 3 mg/kg; bioavailability [4]: 23%; clearance [5]: 32 mL/min/kg; Kp [8]: 0.5
1.6 | 2 | – | – | C[C@@H](C(=O)NCc1cc(F)cc(F)c1)C(=O)N[C@@H]1C(=O)N(C)c2ccccc2-c2ccccc21 | –
2 | – | – | – | CC(OC(=O)NCC(F)(F)C(F)(F)F)C(=O)N[C@@H]1C(=O)N(C)c2ccccc2-c2ccccc21 (some centres undefined) | –
1500 | 2700 | – | – | C[C@H](OC(=O)Nc1ccccc1)C(=O)NC1C(=O)N(C)c2ccccc2-c2ccccc21 (some centres undefined) | –
75 | 15 | – | – | CC(C(=O)NCc1ccccc1)C(=O)NC1C(=O)N(C)c2ccccc2-c2ccccc21 (centres undefined) | –
14000 | 12000 | – | – | CC(C(=O)NC1CCc2ccccc21)C(=O)NC1C(=O)N(C)c2ccccc2-c2ccccc21 (centres undefined) | –
580 | 620 | – | – | CC(C(=O)NCc1cc(F)cc(F)c1)C(=O)N[C@H]1C(=O)N(C)c2ccccc2-c2ccccc21 (mixture of isomers) | –
1.7 | 3 | 38 | 55 | CC(C(=O)NCC(F)(F)C(F)(F)F)C(=O)N[C@@H]1C(=O)N(C)c2ccccc2-c2ccccc21 (mixture of isomers) | MED [3]: 3 mg/kg; bioavailability [4]: 21%; clearance [5]: 53 mL/min/kg; Solubility [9]: 28 mg/mL; Kp [8]: 0.5

Continued, molecule first:

SMILES | IC50 [1] [nM] | IC50 [2] [nM] | Fh [6] [%] | Fh [7] [%] | also measured
CCOCCNC(=O)C(C)C(=O)NC1C(=O)N(C)c2ccccc2-c2ccccc21 (centres undefined) | 3300 | 3000 | – | – | –
CC(C(=O)NCC(F)(F)F)C(=O)NC1C(=O)N(C)c2ccccc2-c2ccccc21 (centres undefined) | 42 | 20 | 37 | 55 | –
CC(C(=O)NCCC(F)(F)F)C(=O)NC1C(=O)N(C)c2ccccc2-c2ccccc21 (centres undefined) | 24 | 37 | – | – | –
CC(C(=O)NC(CO)c1ccccc1)C(=O)NC1C(=O)N(C)c2ccccc2-c2ccccc21 (centres undefined) | > 25000 | 22000 | – | – | –
C[C@H](C(=O)NCc1cc(F)cc(F)c1)C(=O)N[C@@H]1C(=O)N(C)c2ccccc2-c2ccccc21 | 7.1 | 8.7 | – | – | –
CC(C(=O)NC(C)c1ccccc1)C(=O)NC1C(=O)N(C)c2ccccc2-c2ccccc21 (centres undefined) | 6300 | 5700 | – | – | –
CC(C(=O)NCc1cc(F)cc(F)c1)C(=O)NC1C(=O)N(C)c2ccccc2-c2ccccc21 (centres undefined) | 10 | 22 | 9 | 10 | –
C[C@H](NC(=O)[C@@H](O)c1cc(F)cc(F)c1)C(=O)N[C@@H]1C(=O)N(C)c2ccccc2-c2ccccc21 | – | – | – | – | MED [3]: 20 mg/kg
CC(C(=O)NCC1CC1)C(=O)NC1C(=O)N(C)c2ccccc2-c2ccccc21 (centres undefined) | 210 | 90 | 12 | 18 | –
CC(C(=O)NC1C(=O)N(C)c2ccccc2-c2ccccc21)C(=O)NC(C)(C)c1ccccc1 (centres undefined) | > 20000 | > 20000 | 9 | 14 | –
CC(C(N)=O)C(=O)NC1C(=O)N(C)c2ccccc2-c2ccccc21 (centres undefined) | > 25000 | 5300 | – | – | –
CC(C(=O)NCc1cc(F)cc(F)c1)C(=O)N[C@@H]1C(=O)N(C)c2ccccc2-c2ccccc21 (mixture of isomers) | 8.8 | 3.1 | – | – | –
